Common to all, as to type: functional, cell-based
In experiment [1] the test system is HeLa. Briefly: Antiproliferative activity against human HeLa cells after 48 hrs by MTT assay. The essentials:
(§1)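 Cells seeded in 96-well plates and exposed to compounds for 48 h at 37 °C, 5% CO2. MTT (0.5 mg/mL) then added for 4 h. Supernatant removed, formazan dissolved in DMSO, and OD read at 570 nm. Cisplatin served as positive control.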

In experiment [2] the test system is A549. Kind of experiment: Antiproliferative activity against human A549 cells after 48 hrs by MTT assay. The settings on record: A549, 48 h. The essentials:
as §1

Experiment [3] concerns SGC-7901. Kind of experiment: Antiproliferative activity against human SGC7901 cells after 48 hrs by MTT assay. The conditions noted are these: SGC-7901, 48 h. The essentials:
as §1

Experiment [4] has as its system Raji. Briefly: Antiproliferative activity against human Raji cells after 48 hrs by MTT assay. Put shortly:
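Human B-lymphoma Raji line kept in RPMI-1640 with 10% FBS and 100 U/mL penicillin at 37 °C, 5% CO2, humidified. Cells were plated in 96 wells and treated with compounds for 48 h. MTT (0.5 mg/mL) was added for 4 h, then formazan was taken up in DMSO after supernatant removal and read at 570 nm. Cisplatin served as positive control.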

With `CCOC(=O)[C@]1(C)CCC[C@@]2(C)[C@@H]3CC[C@@]4(C)C[C@]3(CC[C@@H]21)[C@@H]1CN(c2ccc(C)cc2)N=C14`, the IC50 was determined as 29.1 µM in experiment [1], 13.7 µM in experiment [2], 29.4 µM in experiment [3] and 3.91 µM in experiment [4].
`CCOC(=O)[C@]1(C)CCC[C@@]2(C)[C@@H]3CC[C@@]4(C)C[C@]3(CC[C@@H]21)[C@@H]1CN(c2cccc(C(F)(F)F)c2)N=C14`: the IC50 is more than 50 µM in experiment [1], more than 50 µM in experiment [2], more than 50 µM in experiment [3] and 7.21 µM in experiment [4].
On to `CCOC(=O)[C@]1(C)CCC[C@@]2(C)[C@@H]3CC[C@@]4(C)C[C@]3(CC[C@@H]21)[C@@H]1CN(c2cccc(C)c2C)N=C14`, for which the half-maximal inhibitory concentration (IC50) in experiment [1] was more than 50 µM; in experiment [2] it was more than 50 µM; in experiment [3] it was 31.9 µM; in experiment [4], 8.82 µM.
Regarding `CCOC(=O)[C@]1(C)CCC[C@@]2(C)[C@@H]3CC[C@@]4(C)C[C@]3(CC[C@@H]21)[C@@H]1CN(c2c(C)cccc2C)N=C14`, the concentration for half-maximal inhibition (IC50) in experiment [1] was 28.8 µM; in experiment [2] it was 17.6 µM; in experiment [3] it was 16.6 µM; in experiment [4], 5.63 µM.
In the case of `CCOC(=O)[C@]1(C)CCC[C@@]2(C)[C@@H]3CC[C@@]4(C)C[C@]3(CC[C@@H]21)[C@@H]1CN(c2ccc(C)c(C)c2)N=C14`, the half-inhibitory concentration (IC50) in experiment [1] was more than 50 µM; in experiment [2], more than 50 µM; in experiment [3] it was 32.5 µM; in experiment [4], 8.36 µM.
As for `CCOC(=O)[C@]1(C)CCC[C@@]2(C)[C@@H]3CC[C@@]4(C)C[C@]3(CC[C@@H]21)c1cnn(-c2ccccc2F)c14`, the half-inhibitory concentration (IC50) was more than 50 µM in experiment [1], 27 µM in experiment [2], 35.6 µM in experiment [3] and 4.15 µM in experiment [4].
For `CCOC(=O)[C@]1(C)CCC[C@@]2(C)[C@@H]3CC[C@@]4(C)C[C@]3(CC[C@@H]21)c1cnn(-c2cccc(F)c2)c14` the same measures were more than 50 µM, 19.2 µM, 35.8 µM and 3.4 µM.
For `CCOC(=O)[C@]1(C)CCC[C@@]2(C)[C@@H]3CC[C@@]4(C)C[C@]3(CC[C@@H]21)c1cnn(-c2ccc(F)cc2)c14` the same measures were more than 50 µM, 22.3 µM, 25.6 µM and 7.01 µM.
For `CCOC(=O)[C@]1(C)CCC[C@@]2(C)[C@@H]3CC[C@@]4(C)C[C@]3(CC[C@@H]21)c1cnn(-c2ccccc2Cl)c14` the same measures were 34.6 µM, 21.5 µM, 25.4 µM and 10.1 µM.
In the case of `CCOC(=O)[C@]1(C)CCC[C@@]2(C)[C@@H]3CC[C@@]4(C)C[C@]3(CC[C@@H]21)c1cnn(-c2cccc(Cl)c2)c14`, the IC50 is more than 50 µM in experiment [1], 28.2 µM in experiment [2], 26.3 µM in experiment [3] and 9.54 µM in experiment [4].
Consider `CCOC(=O)[C@]1(C)CCC[C@@]2(C)[C@@H]3CC[C@@]4(C)C[C@]3(CC[C@@H]21)c1cnn(-c2cccc(Br)c2)c14`, for which the 50% inhibitory concentration (IC50) in experiment [1] was more than 50 µM; in experiment [2], 26.5 µM; in experiment [3], 34.9 µM; in experiment [4], 3.27 µM.
For `CCOC(=O)[C@]1(C)CCC[C@@]2(C)[C@@H]3CC[C@@]4(C)C[C@]3(CC[C@@H]21)c1cnn(-c2ccc(Br)cc2)c14` the same measures were more than 50 µM, 23.1 µM, 29.6 µM and 4.78 µM.
As for `CCOC(=O)[C@]1(C)CCC[C@@]2(C)[C@@H]3CC[C@@]4(C)C[C@]3(CC[C@@H]21)c1cnn(-c2ccccc2C)c14`, the half-inhibitory concentration (IC50) came to 15.2 µM in experiment [1], 19 µM in experiment [2], 35.3 µM in experiment [3] and 7.71 µM in experiment [4].
For `CCOC(=O)[C@]1(C)CCC[C@@]2(C)[C@@H]3CC[C@@]4(C)C[C@]3(CC[C@@H]21)c1cnn(-c2cccc(C)c2)c14` the same measures were more than 50 µM, 12.4 µM, 13.6 µM and 4.84 µM.
The like results for `CCOC(=O)[C@]1(C)CCC[C@@]2(C)[C@@H]3CC[C@@]4(C)C[C@]3(CC[C@@H]21)c1cnn(-c2ccc(C)cc2)c14` were, in that order, more than 50 µM, 18.8 µM, 34.9 µM and 8.61 µM.
For `CCOC(=O)[C@]1(C)CCC[C@@]2(C)[C@@H]3CC[C@@]4(C)C[C@]3(CC[C@@H]21)c1cnn(-c2cccc([N+](=O)[O-])c2)c14` the same measures were more than 50 µM, more than 50 µM, more than 50 µM and 7.4 µM.
In the case of `CCOC(=O)[C@]1(C)CCC[C@@]2(C)[C@@H]3CC[C@@]4(C)C[C@]3(CC[C@@H]21)c1cnn(-c2ccc(F)cc2F)c14`, the IC50 is more than 50 µM in experiment [1], 20.1 µM in experiment [2], 28.4 µM in experiment [3] and 9.96 µM in experiment [4].
For `CCOC(=O)[C@]1(C)CCC[C@@]2(C)[C@@H]3CC[C@@]4(C)C[C@]3(CC[C@@H]21)c1cnn(-c2cc(F)ccc2F)c14` the same measures were more than 50 µM, more than 50 µM, more than 50 µM and 7.11 µM.
The like results for `CCOC(=O)[C@]1(C)CCC[C@@]2(C)[C@@H]3CC[C@@]4(C)C[C@]3(CC[C@@H]21)c1cnn(-c2cccc(Cl)c2Cl)c14` were, in that order, more than 50 µM, more than 50 µM, more than 50 µM and 5.13 µM.
The like results for `CCOC(=O)[C@]1(C)CCC[C@@]2(C)[C@@H]3CC[C@@]4(C)C[C@]3(CC[C@@H]21)c1cnn(-c2ccc(Cl)cc2Cl)c14` were, in that order, 13.5 µM, 3.18 µM, 2.71 µM and 1.09 µM.
Take `CCOC(=O)[C@]1(C)CCC[C@@]2(C)[C@@H]3CC[C@@]4(C)C[C@]3(CC[C@@H]21)c1cnn(-c2c(Cl)cccc2Cl)c14`: the IC50 in experiment [1] is 34.9 µM; in experiment [2], 33.2 µM; in experiment [3] it was 27.1 µM; in experiment [4], 5.7 µM.
Regarding `CCOC(=O)[C@]1(C)CCC[C@@]2(C)[C@@H]3CC[C@@]4(C)C[C@]3(CC[C@@H]21)c1cnn(-c2cccc(C)c2C)c14`, the concentration for half-maximal inhibition (IC50) in experiment [1] turned out to be 37.5 µM; in experiment [2], 18.2 µM; in experiment [3], 19.3 µM; in experiment [4] it was 3.26 µM.
Consider `CCOC(=O)[C@]1(C)CCC[C@@]2(C)[C@@H]3CC[C@@]4(C)C[C@]3(CC[C@@H]21)c1cnn(-c2ccc(C)cc2C)c14`, for which the IC50 in experiment [1] is 43.3 µM; in experiment [2], 16.5 µM; in experiment [3], 18.7 µM; in experiment [4], 6.55 µM.
Consider `CCOC(=O)[C@]1(C)CCC[C@@]2(C)[C@@H]3CC[C@@]4(C)C[C@]3(CC[C@@H]21)c1cnn(-c2cc(C)ccc2C)c14`, for which the IC50 in experiment [1] was found to be 34.3 µM; in experiment [2], 17.1 µM; in experiment [3], 33 µM; in experiment [4], 7.94 µM.
The like results for `CCOC(=O)[C@]1(C)CCC[C@@]2(C)[C@@H]3CC[C@@]4(C)C[C@]3(CC[C@@H]21)c1cnn(-c2c(C)cccc2C)c14` were, in that order, 20.3 µM, 11.8 µM, 9.17 µM and 2.09 µM.
For `CCOC(=O)[C@]1(C)CCC[C@@]2(C)[C@@H]3CC[C@@]4(C)C[C@]3(CC[C@@H]21)c1cnn(-c2ccc(C)c(C)c2)c14` the same measures were 38.2 µM, 15.8 µM, 38.1 µM and 6.5 µM.
The like results for `CCOC(=O)[C@]1(C)CCC[C@@]2(C)[C@@H]3CC[C@@]4(C)C[C@]3(CC[C@@H]21)[C@@H]1CN(c2ccc(F)cc2)N=C14` were, in that order, more than 50 µM, more than 50 µM, more than 50 µM and 4.51 µM.
On to `CCOC(=O)[C@]1(C)CCC[C@@]2(C)[C@@H]3CC[C@@]4(C)C[C@]3(CC[C@@H]21)[C@@H]1CN(c2cccc(Cl)c2)N=C14`, for which the IC50 in experiment [1] is more than 50 µM; in experiment [2], more than 50 µM; in experiment [3] it was more than 50 µM; in experiment [4] it was 4.57 µM.
On to `C[C@@]12CC[C@@H]3[C@@](CC[C@H]4[C@@]3(C)CCC[C@@]4(C)C(=O)O)(CC1=O)C2` [ISOSTEVIOL], for which the concentration for half-maximal inhibition (IC50) in experiment [1], in experiment [2], in experiment [3] and in experiment [4] was more than 50 µM in each case.
